# From PubChem
# The sample as a whole holds a higher share of hits than the screen did.
# Fibroblast inh: blocks proliferation of human lung fibroblasts | LL 47 human lung fibroblast viability, ATP luminescence; stronger effect = lower value | AID 719 | 85,000 compounds, 1.1% hits | viability, % at 10 µM;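 active = viability at or below 50% in the single dose screen; inactive = viability above 50%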;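 note: compound exposure lasted 72 h before the ATP readout; 100% = median luminescence of untreated cell-only wells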
#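 Benchmarks: Cell-only wells, no compound | Test system: LL 47 human lung fibroblasts, passage 12 or lower | Input: 1,150 cells/well | Measured by: CellTiter-Glo luminescence measuring cellular ATP | Medium: IMEM, 15% FBS supplement | Schedule: Overnight attachment after seeding, then 72 h compound exposure at 37 °C | Doses: Compound addition at 0.1% DMSO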
# H69AR inhibit: blocks growth of human H69AR lung tumor cells. H69AR lung tumor viability, ATP luminescence, 72 h; stronger effect = lower value. viability, % at 10 µM. 85,000 compounds, 6% hits;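 active = viability at or below 40%; inactive = viability above 40%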;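 note: multidrug resistant small cell line overexpressing MRP-1 efflux transporter; 100% = mean luminescence of untreated control wells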
# HUVEC inhibit: human endothelial cell proliferation inhibition. HUVEC proliferation, CellTiter-Glo luminescence, 72 h; stronger effect = lower value. AID 648. viability, % at 10 µM (by protocol). 86,000 compounds, 1.1% hits;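 active = viability at or below 30%; inactive = viability above 30%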;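 note: 100% = median luminescence of DMSO-only cell control wells on each plate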
# HCT116 bCat-KO: beta-catenin-lacking colon tumor cell growth suppression; HCT116 beta-catenin knockout viability, CellTiter-Glo, 60 h; stronger effect = lower value; viability, % at 10 µM; 140,000 compounds, 1.5% hits;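 active = viability at or under a set limit, the compound median less 4 SD, cut at about 6% in these data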;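 note: 0% = Hyamine 1622 control at 20 µM and 100% = untreated cell control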
# PTEN del growth: suppresses growth of cells with PTEN deletion. HCT116 PTEN-null viability, CellTiter-Glo, 60 h; stronger effect = lower value. viability, % at 10 µM. 140,000 compounds, 1.2% hits. AID 827;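 active = viability at or below a set limit, 4 SD under the median of all tested compounds, cut at about 3.7% in these data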;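 note: PTEN knockout HCT116 line with beta catenin targeted HCT116 as companion control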
# Active calls of the source: *; nt = no result given.
SMILES,Fibroblast inh,H69AR inhibit,HUVEC inhibit,HCT116 bCat-KO,PTEN del growth
Cc1ccc(C(=O)/C=C/c2ccc3c(c2)OCO3)o1,nt,nt,nt,7.3,10.5
O=C(CN1C(=O)CCC1=O)Nc1nc(-c2ccc(Oc3ccccc3)cc2)cs1,nt,nt,nt,88.8,88.9
COc1cc(/C=C(\C#N)C(N)=O)ccc1OS(=O)(=O)c1ccc(C)cc1,nt,nt,nt,34.0,46.7
CC1C/C(=N\NC(=O)c2ccc(NS(=O)(=O)c3ccc(Br)cc3)cc2)CC(C)(C)C1 (centres undefined),nt,nt,nt,96.9,98.5
Cc1ccc(CNC(=O)CSc2c3c(nc4cc(Cl)ccc24)CCCC3)o1,87.3,2.7*,81.7,70.5,61.8
CC(=O)Nc1ccc(SCC(=O)N(CCC#N)c2ccc(C)cc2)cc1,109.4,32.9*,98.8,100.0,95.6
CCOC(=O)c1c(CN2CCN(Cc3ccccc3)CC2)n(C)c2cc(Br)c(OC)cc12,101.4,13.9*,74.8,56.0,55.8
CCCOc1ccc(C(=O)C(CN2CCCC2)c2ccccc2)cc1 (centres undefined),nt,nt,nt,1.3*,0.9*
Cc1occc1C(=O)NN1C(=O)C2C3CCC(O3)C2C1=O (centres undefined),nt,nt,nt,98.9,103.8
c1ccc(Cn2nnnc2C(c2cccs2)N2CCCCCC2)cc1 (centres undefined),82.1,21.9*,89.0,72.6,75.2
CCN(CCNC(=O)C1CCN(Cc2nc(-c3ccc(Cl)cc3)oc2C)CC1)c1ccccc1,62.8,7.3*,3.9*,1.1*,1.6*
Cc1[nH]c2ccccc2c1C(=O)CN1C(=O)NC2(CC(C)CC(C)(C)C2)C1=O (centres undefined),nt,nt,nt,56.5,43.6
Cc1cccn2c(=O)c3cc(C(=O)N4c5ccccc5CC4C)n(C)c3nc12 (centres undefined),83.1,41.8,77.4,63.4,45.0
Cc1nn(Cc2c(Cl)cccc2Cl)c(C)c1NC(=O)c1cc(C(C)C)on1,34.8*,7.7*,71.6,64.0,30.4
O=C(O)C1CC(=O)N(c2ccc(OCc3ccc(Cl)cc3Cl)cc2)C1 (centres undefined),104.4,94.5,73.4,3.3*,3.2*
COc1cc(C(=O)N2CCN(c3ccc([N+](=O)[O-])cc3)CC2)ccc1OCc1c(C)noc1C,98.7,38.3*,110.2,67.1,70.5
CNc1oc(-c2ccc(Cl)cc2)nc1P(=O)(c1ccccc1)c1ccccc1,nt,nt,nt,72.7,68.0
CC(C)(C)NC(=O)CN(C(=O)Cn1nnc(-c2ccc(Cl)cc2)n1)C1CCN(Cc2ccccc2)CC1,91.2,45.6,30.4,1.6*,27.8
Cc1cc(NC(=O)CCCS(=O)(=O)c2nc(-c3cccs3)cc(C(F)(F)F)n2)no1,nt,nt,nt,6.7,3.3*
COc1ccc(C)cc1S(=O)(=O)Nc1ccccc1,102.5,100.0,96.3,103.0,109.9
Cc1ccnc(NC(=O)c2ccc([N+](=O)[O-])o2)c1,nt,nt,nt,3.5*,4.2
COc1ccccc1-c1cc(C(F)(F)F)nc(S(C)(=O)=O)n1,nt,nt,nt,2.6*,37.6
Cc1cc(C(=O)OC(C(=O)Nc2ccc(C)c(Cl)c2)c2ccccc2)c(C)o1 (centres undefined),nt,nt,nt,78.6,66.5
CC(C)(C)NC(=O)CSc1ncnc2c1nnn2Cc1ccccc1Cl,59.5,3.0*,88.8,4.1*,3.2*
CC(C)=CC[N+]1(C)CCCCC1,nt,nt,nt,88.0,95.1
SMILES,Fibroblast inh,H69AR inhibit,HUVEC inhibit,HCT116 bCat-KO,PTEN del growth
Cc1ccc(/C=N\NC(=O)c2cc([N+](=O)[O-])cc([N+](=O)[O-])c2)o1,nt,nt,nt,91.5,87.8
COc1cc(-c2nc3ccccn3c2NCC2CCCO2)ccc1O (centres undefined),89.5,26.8*,88.3,88.5,76.1
[O-][n+]1onc2c3ccnnc3ccc21,91.8,38.0*,104.3,91.1,93.2
CCOC(=O)c1nnn(-c2nonc2N)c1COc1cc(C)c(Cl)c(C)c1,102.1,23.7*,99.4,nt,nt
CCOC(=O)CSC1=C(C#N)C(c2ccccc2OCC)C(C(=O)OCC)C(=O)N1 (centres undefined),92.3,91.9,104.7,91.3,105.2
COc1cccc(C2=CC(c3ccccc3)n3nnnc3N2)c1 (centres undefined),nt,nt,nt,7.4,5.9
O=C(CSc1nc2[nH]ncc2c(=O)n1-c1ccccc1)c1ccc2c(c1)OCCO2,89.4,16.8*,55.5,71.9,71.1
Cc1ccc(C2c3c(oc4ccccc4c3=O)C(=O)N2c2nnc(C(C)C)s2)o1 (centres undefined),99.7,8.4*,57.5,91.5,103.4
CCC(C)N1CC(O)=C(c2nc3ccccc3[nH]2)C1=N (centres undefined),106.0,91.5,92.9,77.9,75.4
COc1ccc(/C=N/NC(=O)CN2CCSCC2)c(OC)c1,nt,nt,nt,89.6,99.9
CCCn1cnc2c(c1=O)c1nc3ccccc3nc1n2CCC1=CCCCC1,97.0,72.6,75.0,94.5,96.3
